# Calls of active or inactive are those of the source. No cut-off for these calls is given here.
# Assays:
# SH-SY5Y [1] = experiment: Neuroprotective activity against MPP+-induced toxicity in human SH-SY5Y cells assessed as ratio of Bax to beta-actin protein expression level at 5 uM preincubated for 1 hr followed by MPP+ addition measured up to 12 hrs by Western blot method (reference value: 1.26); type: functional
# How it was run: (§1)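 SH-SY5Y cells seeded 5x10⁵/well and left to adhere 24 h. Compounds (1 or 5 μM) were added 1 h before 2 mM MPP⁺ for 12 h. Lysates in RIPA-type buffer; 10 μg protein run on 10% SDS gels and blotted to PVDF. Blots were probed with rabbit anti-bax, Bcl-2, Bcl-xl or caspase-3 (cleaved p17/p19) antibodies and detected by chemiluminescence. Densitometry was normalised to β-actin. Mean ± SD, n = 3.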
# SH-SY5Y [2] = experiment: Neuroprotective activity against MPP+-induced toxicity in human SH-SY5Y cells assessed as decrease in Bax protein expression level preincubated for 1 hr followed by MPP+ addition measured up to 12 hrs by Western blot method; type: functional, cell-based; how it was run: as §1
# SH-SY5Y [3] = experiment: Neuroprotective activity against MPP+-induced toxicity in human SH-SY5Y cells assessed as increase in Bcl-xl protein level at 1 uM preincubated for 1 hr followed by MPP+ addition measured up to 12 hrs by Western blot method; type: functional, cell-based; how it was run: as §1
# SH-SY5Y [4] = experiment: Neuroprotective activity against MPP+-induced toxicity in human SH-SY5Y cells assessed as increase in cell viability preincubated for 1 hr followed by MPP+ addition measured up to 24 hrs by MTT assay; type: functional, cell-based
# How it was run: (§2)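 SH-SY5Y cells seeded 2x10³/well and left to adhere 24 h. Compounds (5–20 μM, DMSO) were added 1 h before 2 mM MPP⁺ for 24 h at 37°C, 5% CO2. Viability was read by MTT (0.5 mg/ml final, 3 h), DMSO solubilisation and absorbance at 570/630 nm, expressed as % of vehicle control. Mean ± SD, n = 5.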
# SH-SY5Y [5] = experiment: Neuroprotective activity against MPP+-induced toxicity in human SH-SY5Y cells assessed as ratio of Bcl2 to beta-actin protein expression level at 5 uM preincubated for 1 hr followed by MPP+ addition measured up to 12 hrs by Western blot method (reference value: 2.84 +/- 0.02); type: functional; how it was run: as §1
# SH-SY5Y [6] = experiment: Cytotoxicity against human SH-SY5Y cells assessed as reduction in cell viability up to 20 uM up to 24 hrs by MTT assay; type: cell-based
# How it was run: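 SH-SY5Y cells in DMEM with 10% FBS and penicillin/streptomycin at 37°C, 5% CO2, seeded 2x10³ cells/well and left to adhere 24 h. Compounds (5, 10, 20 μM, in DMSO) were added for 3, 6 and 24 h. MTT was then added (0.5 mg/ml final) for 3 h, and formazan was dissolved in DMSO and read at 570/630 nm. Values are relative to vehicle control.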
# SH-SY5Y [7] = experiment: Neuroprotective activity against MPP+-induced toxicity in human SH-SY5Y cells assessed as increase in cell viability at 20 uM preincubated for 1 hr followed by MPP+ addition measured up to 24 hrs by MTT assay relative to control; type: functional; how it was run: as §2
# SH-SY5Y [8] = experiment: Neuroprotective activity against MPP+-induced toxicity in human SH-SY5Y cells assessed as ratio of Bax to beta-actin protein expression level at 1 uM preincubated for 1 hr followed by MPP+ addition measured up to 12 hrs by Western blot method (reference value: 1.26); type: functional; how it was run: as §1
# SH-SY5Y [9] = experiment: Neuroprotective activity against MPP+-induced toxicity in human SH-SY5Y cells assessed as increase in Bcl2 protein expression level preincubated for 1 hr followed by MPP+ addition measured up to 12 hrs by Western blot method
# SH-SY5Y [10] = experiment: Neuroprotective activity against MPP+-induced toxicity in human SH-SY5Y cells assessed as increase in Bcl2 protein expression level at 1 uM preincubated for 1 hr followed by MPP+ addition measured up to 12 hrs by Western blot method
# SH-SY5Y [11] = experiment: Neuroprotective activity against MPP+-induced toxicity in human SH-SY5Y cells assessed as decrease in caspase-3 activation at 1 uM preincubated for 1 hr followed by MPP+ addition measured up to 12 hrs by Western blot method; type: functional, cell-based; how it was run: as §1
# SH-SY5Y [12] = experiment: Neuroprotective activity against MPP+-induced toxicity in human SH-SY5Y cells assessed as increase in cell viability at 5 to 10 uM preincubated for 1 hr followed by MPP+ addition measured up to 24 hrs by MTT assay relative to control; type: functional; how it was run: as §2
# SH-SY5Y [13] = experiment: Neuroprotective activity against MPP+-induced toxicity in human SH-SY5Y cells assessed as increase in cell viability at 5 uM preincubated for 1 hr followed by MPP+ addition measured up to 24 hrs by MTT assay relative to control; type: functional; how it was run: as §2
# SH-SY5Y [14] = experiment: Neuroprotective activity against MPP+-induced toxicity in human SH-SY5Y cells assessed as increase in cell viability at 10 to 20 uM preincubated for 1 hr followed by MPP+ addition measured up to 24 hrs by MTT assay relative to control; type: functional; how it was run: as §2
# SH-SY5Y [15] = experiment: Neuroprotective activity against MPP+-induced toxicity in human SH-SY5Y cells assessed as decrease in caspase-3 activation at 5 uM preincubated for 1 hr followed by MPP+ addition measured up to 12 hrs by Western blot method; type: functional, cell-based; how it was run: as §1
# SH-SY5Y [16] = experiment: Neuroprotective activity against MPP+-induced toxicity in human SH-SY5Y cells assessed as increase in Bcl-xl protein level by measuring ratio of Bcl-xl to beta actin level at 5 uM preincubated for 1 hr followed by MPP+ addition measured up to 12 hrs by Western blot method (reference value: 0.27 +/- 0.001); type: functional; how it was run: as §1
SMILES,Ratio (SH-SY5Y [1]),Activity (SH-SY5Y [2]),Activity (SH-SY5Y [3]),Activity (SH-SY5Y [4]),Ratio (SH-SY5Y [5]),Activity (SH-SY5Y [6]),Activity (SH-SY5Y [7]),Ratio (SH-SY5Y [8]),Activity (SH-SY5Y [9]),Activity (SH-SY5Y [10]),Activity (SH-SY5Y [11]),Activity (SH-SY5Y [12]),Activity (SH-SY5Y [13]),Activity (SH-SY5Y [14]),Activity (SH-SY5Y [15]),Ratio (SH-SY5Y [16])
Cc1nc2c(c(C)nn2-c2ccccc2)c(C)c1-c1ccc(Cl)cc1,0.49 - 1.03,Dose-dependent effect,Active,Dose-dependent effect,0.39,Non-Toxic,10 - 20%,0.78,Dose-dependent effect,inactive,Active,20 - 30%,,,,
CCOC(=O)c1ccc(-c2c(C)nc3c(c(C)nn3-c3ccccc3)c2C)cc1,,,,Dose-dependent effect,,Non-Toxic,,,,,,,20 - 30%,10 - 20%,,
Cc1ccc(-c2c(C)nc3c(c(C)nn3-c3ccccc3)c2C)cc1,0.49 - 1.03,Dose-dependent effect,Active,Dose-dependent effect,3.62,Non-Toxic,,1.11,Dose-dependent effect,inactive,Active,,20 - 30%,10 - 20%,Active,
Cc1cccc(-c2c(C)nc3c(c(C)nn3-c3ccccc3)c2C)c1,,,,Dose-dependent effect,,Non-Toxic,,,,,,,20 - 30%,10 - 20%,,
Cc1nc2c(c(C)nn2-c2ccccc2)c(C)c1-c1ccc(F)nc1,,,,Dose-dependent effect,,Non-Toxic,10 - 20%,,,,,20 - 30%,,,,
Cc1ccccc1-c1c(C)nc2c(c(C)nn2-c2ccccc2)c1C,,,,Dose-dependent effect,,Non-Toxic,,,,,,,20 - 30%,10 - 20%,,
Cc1nc2c(c(C)nn2-c2ccccc2)c(C)c1-c1ccc(C(F)(F)F)cc1,0.49 - 1.03,Dose-dependent effect,Active,Dose-dependent effect,0.85,Non-Toxic,,0.85,Dose-dependent effect,inactive,Active,,20 - 30%,10 - 20%,inactive,0.28
Cc1nc2c(c(C)nn2-c2ccccc2)c(C)c1-c1cccs1,0.49 - 1.03,Dose-dependent effect,Active,Dose-dependent effect,4.33,Non-Toxic,,0.76,Dose-dependent effect,inactive,Active,,20 - 30%,10 - 20%,,
COc1ccc(-c2c(C)nc3c(c(C)nn3-c3ccccc3)c2C)cc1,,,,Dose-dependent effect,,Non-Toxic,,,,,,,20 - 30%,10 - 20%,,
Cc1nc2c(c(C)nn2-c2ccccc2)c(C)c1-c1ccc(C=O)cc1,0.49 - 1.03,Dose-dependent effect,Active,Dose-dependent effect,2.63,Non-Toxic,,0.86,Dose-dependent effect,inactive,Active,,20 - 30%,10 - 20%,Active,
Cc1nc2c(c(C)nn2-c2ccccc2)c(C)c1-c1ccc(N(C)C)cc1,,,,Dose-dependent effect,,Non-Toxic,,,,,,,20 - 30%,10 - 20%,,
Cc1nc2c(c(C)nn2-c2ccccc2)c(C)c1Br,,,,Dose-dependent effect,,Non-Toxic,,,,,,,20 - 30%,10 - 20%,,
Cc1nc2c(c(C)nn2-c2ccccc2)c(C)c1-c1cccc(C#N)c1,,,,Dose-dependent effect,,Non-Toxic,,,,,,,20 - 30%,10 - 20%,,
Cc1nc2c(c(C)nn2-c2ccccc2)c(C)c1-c1ccccc1,,,,Dose-dependent effect,,Non-Toxic,,,,,,,20 - 30%,10 - 20%,,
Cc1nc2c(c(C)nn2-c2ccccc2)c(C)c1-c1ccc([N+](=O)[O-])cc1,0.49 - 1.03,Dose-dependent effect,Active,Dose-dependent effect,3.22,Non-Toxic,,0.75,Dose-dependent effect,inactive,Active,,20 - 30%,10 - 20%,inactive,

# Reference: ChEMBL document CHEMBL4004856, “Synthesis of new heterocyclic compounds based on pyrazolopyridine scaffold and evaluation of their neuroprotective potential in MPP+-induced neurodegeneration” (Eur J Med Chem, 2017)
